Measured values as given in ChEMBL document CHEMBL3414425, “Synthesis and biological evaluation of new imidazo[2,1-b][1,3,4]thiadiazole-benzimidazole derivatives” (Eur J Med Chem, 2015).
≈ marks a conversion by molar mass, not a printed value. Calls of active or inactive are those of the source. The rule behind the calls is not given here.

Tests used:
[1] = tested on: Mycobacterium tuberculosis; experiment: Antitubercular activity against Mycobacterium tuberculosis H37Rv ATCC 27294/XDR-TB incubated for 28 days by agar dilution method; format: functional; conditions: 672 h
In short: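 Agar dilution: two-fold dilutions in Middlebrook 7H11 agar with OADC. Inoculum from fresh 7H11/OADC slants adjusted to 1 mg/mL wet weight in 0.05% Tween 80 saline, diluted 10^-2 (~10⁷ cfu/mL); 5 µL spotted per tube. Incubated 37 °C; MIC, lowest concentration fully inhibiting growth, read after 28 days, in triplicate.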

Staphylococcus aureus [2] = experiment: Antibacterial activity against Staphylococcus aureus at 0.5 mg/ml incubated for 18 hrs by well plate technique; format: functional; conditions: for zone of inhibition at 500 µg/mL: read-out: DIZ
In short: (§1)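 Bacteria kept on nutrient agar at 37 °C, grown statically in nutrient broth (start ~10-100 cfu/mL) at 37 °C for 18-24 h. Suspensions diluted in saline and spread on nutrient agar, then wells cut with a cork borer. Compound in DMSO at 1 or 0.5 mg/mL added to wells, 37 °C, 18 h. Inhibition zone diameter measured minus DMSO value; triplicate; streptomycin standard.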

Pseudomonas aeruginosa [3] = experiment: Antibacterial activity against Pseudomonas aeruginosa at 1 mg/ml incubated for 18 hrs by well plate technique; format: functional; conditions: for zone of inhibition at 1000 µg/mL: read-out: DIZ; in short: as §1
[4] = tested on: Chrysosporium keratinophilum; experiment: Antifungal activity against Chrysosporium keratinophilum at 0.5 mg/ml incubated for 3 days; format: functional; conditions: for zone of inhibition at 500 µg/mL: 72 h, read-out: IZ
In short: (§2)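 Well plate method on potato dextrose agar. Fungal stock suspended in distilled water with Tween 80 and swabbed over plates. Samples in DMSO at 1 and 0.5 mg/mL added to wells, incubated 25 °C for 3 days, then scored for inhibition zones; fluconazole standard.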

[5] = Antioxidant activity assessed as DPPH radical scavenging activity incubated for 10 mins by UV-visible spectrometry; format: physicochemical
In short: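 DPPH free-radical scavenging; absorbance read at 517 nm against a methanol blank. % scavenging = (A control − A sample)/A control × 100.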

[6] = tested on: Chrysosporium keratinophilum; experiment: Antifungal activity against Chrysosporium keratinophilum at 1 mg/ml incubated for 3 days; format: functional; conditions: for zone of inhibition at 1000 µg/mL: 72 h, read-out: IZ; in short: as §2
Candida albicans [7] = experiment: Antifungal activity against Candida albicans at 0.5 mg/ml incubated for 3 days; format: functional; conditions: for zone of inhibition at 500 µg/mL: 72 h, read-out: IZ; in short: as §2
Escherichia coli [8] = experiment: Antibacterial activity against Escherichia coli at 1 mg/ml incubated for 18 hrs by well plate technique; format: functional; conditions: for zone of inhibition at 1000 µg/mL: read-out: DIZ; in short: as §1
Candida albicans [9] = experiment: Antifungal activity against Candida albicans at 1 mg/ml incubated for 3 days; format: functional; conditions: for zone of inhibition at 1000 µg/mL: 72 h, read-out: IZ; in short: as §2
Aspergillus flavus [10] = experiment: Antifungal activity against Aspergillus flavus at 1 mg/ml incubated for 3 days; format: functional; conditions: for zone of inhibition at 1000 µg/mL: 72 h, read-out: IZ; in short: as §2
Salmonella typhi [11] = experiment: Antibacterial activity against Salmonella typhi at 1 mg/ml incubated for 18 hrs by well plate technique; format: functional, Salmonella enterica subsp. enterica serovar Typhi; conditions: for zone of inhibition at 1000 µg/mL: Salmonella enterica, read-out: DIZ; for diameter of the inhibition zone (DIZ): Salmonella enterica subsp. enterica serovar Typhi
In short: (§3)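 Well diffusion on nutrient agar; strains kept on nutrient agar at 37 °C, grown statically in nutrient broth 18-24 h at 37 °C, diluted in saline, 0.1 ml spread per plate. Compounds in DMSO at 1 and 0.5 mg/mL added to cork-bored wells; 18 h at 37 °C. Inhibition zone diameter measured, DMSO value subtracted; triplicate; streptomycin reference.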

Staphylococcus aureus [12] = experiment: Antibacterial activity against Staphylococcus aureus at 1 mg/ml incubated for 18 hrs by well plate technique; format: functional; conditions: for zone of inhibition at 1000 µg/mL: read-out: DIZ; in short: as §1
[13] = Cytotoxicity against African green monkey Vero cells assessed as growth inhibition at 62.5 ug/ml after 72 hrs by MTT assay; format: cell-based; conditions: chlorocebus sabaeus, read-out: GI
In short: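 Vero cells grown in MEM + 10% FBS at 37 °C, 5% CO2. Seeded ~10,000 cells/well, 24 h to a partial monolayer. Compounds in DMSO diluted in MEM + 2% FBS (1 mg/ml stock, two-fold dilutions) for 72 h. MTT 3 h, formazan dissolved in propanol, A540. % inhibition = 100 − (mean OD test/mean OD control × 100).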

Salmonella typhi [14] = experiment: Antibacterial activity against Salmonella typhi at 0.5 mg/ml incubated for 18 hrs by well plate technique; format: functional, Salmonella enterica subsp. enterica serovar Typhi; conditions: for zone of inhibition at 500 µg/mL: Salmonella enterica, read-out: DIZ; for diameter of the inhibition zone (DIZ): Salmonella enterica subsp. enterica serovar Typhi; in short: as §3
Escherichia coli [15] = experiment: Antibacterial activity against Escherichia coli at 0.5 mg/ml incubated for 18 hrs by well plate technique; format: functional; conditions: for zone of inhibition at 500 µg/mL: read-out: DIZ; in short: as §1
Pseudomonas aeruginosa [16] = experiment: Antibacterial activity against Pseudomonas aeruginosa at 0.5 mg/ml incubated for 18 hrs by well plate technique; format: functional; conditions: for zone of inhibition at 500 µg/mL: read-out: DIZ; in short: as §1
Aspergillus flavus [17] = experiment: Antifungal activity against Aspergillus flavus at 0.5 mg/ml incubated for 3 days; format: functional; conditions: for zone of inhibition at 500 µg/mL: 72 h, read-out: IZ; in short: as §2

| SMILES | MIC [1] | zone of inhibition at 500 µg/mL (Staphylococcus aureus [2]) | zone of inhibition at 1000 µg/mL (Pseudomonas aeruginosa [3]) | zone of inhibition at 500 µg/mL [4] | inhibition (INH) [5] | zone of inhibition at 1000 µg/mL [6] | zone of inhibition at 500 µg/mL (Candida albicans [7]) | zone of inhibition at 1000 µg/mL (Escherichia coli [8]) | zone of inhibition at 1000 µg/mL (Candida albicans [9]) | zone of inhibition at 1000 µg/mL (Aspergillus flavus [10]) | zone of inhibition at 1000 µg/mL (Salmonella typhi [11]) | zone of inhibition at 1000 µg/mL (Staphylococcus aureus [12]) | inhibition at 72 h, 62.5 ug/ml [13] | zone of inhibition at 500 µg/mL (Salmonella typhi [14]) | zone of inhibition at 500 µg/mL (Escherichia coli [15]) | zone of inhibition at 500 µg/mL (Pseudomonas aeruginosa [16]) | zone of inhibition at 500 µg/mL (Aspergillus flavus [17]) | inhibition zone (IZ) [4] | inhibition zone (IZ) [6] | inhibition zone (IZ) (Candida albicans [7]) | also measured |
| --- | --- | --- | --- | --- | --- | --- | --- | --- | --- | --- | --- | --- | --- | --- | --- | --- | --- | --- | --- | --- | --- |
| COc1ccc(-c2nc3sc(-c4ccc(C)cc4)nn3c2-c2nc3cc(Cl)ccc3[nH]2)cc1 | 3.12 µg/mL (≈ 6.62 µM) | 3 mm | 7 mm | 2 mm | 31.3% | 4 mm | 2 mm | 4 mm | 3 mm | 3 mm | 3 mm | 6 mm | 8.31% | 1 mm | 2 mm | 3 mm | 2 mm |  |  |  |  |
| Cc1ccc(-c2nn3c(-c4nc5ccccc5[nH]4)c(-c4ccc(Cl)cc4)nc3s2)cc1 | 3.12 µg/mL (≈ 7.07 µM) | 2 mm | 6 mm |  | 18.8% |  |  | 4 mm |  |  | 4 mm | 3 mm | 13.3% | 2 mm | 2 mm | 3 mm |  | inactive | inactive | inactive | inhibition zone (IZ) (Candida albicans [9]): inactive; inhibition zone (IZ) (Aspergillus flavus [10]): inactive; inhibition zone (IZ) (Aspergillus flavus [17]): inactive |
| Cc1ccc(-c2nn3c(-c4nc5cc(Cl)ccc5[nH]4)c(-c4ccc(Cl)cc4)nc3s2)cc1 | 3.12 µg/mL (≈ 6.56 µM) | 3 mm | 3 mm | 1 mm | 65.7% | 3 mm | 4 mm | 4 mm | 6 mm | 5 mm |  | 5 mm | 7.4% |  | 2 mm | 2 mm | 2 mm |  |  |  | diameter of the inhibition zone (DIZ) (Salmonella typhi [11]): inactive; diameter of the inhibition zone (DIZ) (Salmonella typhi [14]): inactive |
| COc1ccc(-c2nc3sc(-c4ccccc4Cl)nn3c2-c2nc3cc([N+](=O)[O-])ccc3[nH]2)cc1 | 50 µg/mL (≈ 99.4 µM) |  |  |  | 22.1% |  |  |  |  |  |  |  |  |  |  |  |  | inactive | inactive | inactive | diameter of the inhibition zone (DIZ) (Staphylococcus aureus [2]): inactive; diameter of the inhibition zone (DIZ) (Pseudomonas aeruginosa [3]): inactive; diameter of the inhibition zone (DIZ) (Escherichia coli [8]): inactive; inhibition zone (IZ) (Candida albicans [9]): inactive; inhibition zone (IZ) (Aspergillus flavus [10]): inactive; diameter of the inhibition zone (DIZ) (Salmonella typhi [11]): inactive; diameter of the inhibition zone (DIZ) (Staphylococcus aureus [12]): inactive; diameter of the inhibition zone (DIZ) (Salmonella typhi [14]): inactive; diameter of the inhibition zone (DIZ) (Escherichia coli [15]): inactive; diameter of the inhibition zone (DIZ) (Pseudomonas aeruginosa [16]): inactive; inhibition zone (IZ) (Aspergillus flavus [17]): inactive |
| COc1ccc(-c2nc3sc(-c4ccc(F)cc4)nn3c2-c2nc3cc([N+](=O)[O-])ccc3[nH]2)cc1 | 12.5 µg/mL (≈ 25.7 µM) | 3 mm | 6 mm | 2 mm | 30.8% | 4 mm | 2 mm | 5 mm | 5 mm | 5 mm | 4 mm | 5 mm |  | 3 mm | 3 mm | 3 mm | 3 mm |  |  |  |  |
